Assay results from different studies.
Each line is one published result; the experiments were not run side by side.
Target: Serine/threonine-protein kinase pim-2 (PIM2, Homo sapiens, UniProt Q9P1W9)

SMILES | effect on | technique | tested at | remaining binding
COc1ncc2cc3ccccc3nc2c1C#N | cell-free assay | competition with immobilised ligand | 5 µM | 88%
C[C@@H]1CN(c2ccc3ncc(-c4ccc5[nH]nc(C6CC6)c5c4)n3n2)C[C@H](C)O1 | binding | competition with immobilised ligand | 0.5 µM | 3.5%
F[C@@H]1CCN(c2nccc(-c3cnn4ncccc34)n2)C1 | binding |  | 1 µM | 100%
Nc1ncc2c(n1)-c1c([nH]c3ccc(C#CC4CC4)cc13)CCCC2 | binding | competition with immobilised ligand | 1 µM | 95%
COc1cnc(Nc2cccc(S(N)(=O)=O)c2)nc1N1CCN(c2ccccc2)C(=O)C1 | binding | competition with immobilised ligand | 1 µM | 100%
COCCOc1nc(-c2ccc(Cl)nc2)nc2c1CN(C(=O)c1ncn3ccccc13)CC2 | cell-free assay | competition with immobilised ligand | 0.1 µM | 98%
COc1ccnn2ncc(-c3ccnc(N(C)C)n3)c12 | binding |  | 1 µM | 100%
CCN1CCN(Cc2ccc(C(=O)Nc3ccc(C)c(Oc4ccc5c(c4)CC(=O)N5)c3)cc2C(F)(F)F)CC1 | binding | competition with immobilised ligand | 1 µM | 97%
C[C@@H]1CCN(c2nccc(-c3cnn4ncccc34)n2)C1 | binding |  | 1 µM | 78%
O=C(c1ccc(Nc2ncc(Cl)c(-c3ccc(Cl)s3)n2)cc1)N1CCC(N2CCCC2)CC1 | binding | competition with immobilised ligand | 1 µM | 100%
CSc1cccnc1N1CCN(Cc2nc3ccccc3[nH]2)CC1 | cell-free assay | competition with immobilised ligand | 1 µM | 96%
CN(c1nccc(-c2cnn3ncccc23)n1)C1CC1 | binding |  | 1 µM | 100%
FC(F)(F)Oc1cccc(-c2cnc3ccc(-c4ccncc4)nn23)c1 | cell-free assay | competition with immobilised ligand | 5 µM | 45%
N#Cc1ccccc1CSc1nnc2c(n1)[nH]c1ccccc12 | binding | competition with immobilised ligand | 10 µM | 75%
CCC(=O)N[C@@H]1CC[C@H](C(=O)N(C)c2ccc(-c3nc4ccccc4o3)cc2)C1 | cell-free assay | competition with immobilised ligand | 1 µM | 100%
O=C(NCCCN1CCOCC1)c1ccc(Nc2ncc(Cl)c(-c3ccc(Cl)s3)n2)cc1 | binding | competition with immobilised ligand | 1 µM | 100%
Cc1c(NC(=O)c2cc(C(N)=O)nc3cc(F)ccc23)c(C(F)(F)F)nn1Cc1ccc(C(C)(C)C)cc1 | cell-free assay | competition with immobilised ligand | 1 µM | 100%
CN(CCCC(F)(F)F)c1nccc(-c2cnn3ncccc23)n1 | binding |  | 1 µM | 100%
O=C(N[C@H]1CCCCC/C=C\C2C[C@@]2(C(=O)O)NC(=O)[C@@H]2C[C@@H](Oc3ccncc3)CN2C1=O)OC1CCCC1 (stereo partly drawn) | binding | competition with immobilised ligand | 1 µM | 100%
O=C(Nc1c[nH]nc1C(=O)NC1CCNCC1)c1cc(F)cc(F)c1 | binding | competition with immobilised ligand | 1 µM | 96%
CN(C)c1ncnc(-c2ccc3nc(Nc4cc(CN5CCN(C(=O)CC(F)(F)F)CC5)ccn4)[nH]c3c2)c1Cl | cell-free assay | competition with immobilised ligand | 1 µM | 100%
O=C(c1ccc(Nc2ncc(Cl)c(-c3cc4ccccc4s3)n2)cc1)N1CCC(N2CCCC2)CC1 | binding | competition with immobilised ligand | 1 µM | 100%
N[C@@H]1CCN(c2nccc(-c3cnn4ncccc34)n2)C1 | binding |  | 1 µM | 100%
CCCOc1ccc([C@@H]2[C@@H](C(=O)O)[C@H](c3ccc4c(c3)OCO4)CN2CC(=O)Nc2c(CC)cccc2CC)cc1 | cell-free assay | competition with immobilised ligand | 1 µM | 99%
